Experimental data reported in ChEMBL document CHEMBL2157942, “ortho-Quinone tanshinones directly inhibit telomerase through an oxidative mechanism mediated by hydrogen peroxide” (Bioorg Med Chem Lett, 2011).
pEC50, pIC50: −log10 of the molar value. Calls of active or inactive are those of the source. No cut-off for these calls is given here.

What was measured:
[1] = target: T1, Telomerase reverse transcriptase (Homo sapiens, UniProt O14746); settings: MCF7, 3 uM
[2] = Cytotoxicity against telomerase negative human GM847 cells after 96 hrs by SRB assay; type: functional, cell-based; settings: GM847, 96 h
[3] = Induction of ROS generation assessed as hydrogen peroxide production in PBS buffer at 20 uM in presence of 5 nM of DTT; type: physicochemical; settings: in the assay text read “5 mM of DTT” for “5 nM of DTT”, TDE = time-dependent effect
How it was run: (§1)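 Compound at 20 µM incubated in PBS for set times under three conditions: no DTT, with 5 mM DTT, or with 5 mM DTT plus 30 U catalase. Hydrogen peroxide was measured with a commercial hydrogen peroxide kit. Two independent experiments; mean and standard deviation reported.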

[4] = target: T1, Telomerase reverse transcriptase; assay: Inhibition of pre-assembled human recombinant telomerase activity in rabbit reticulocytes after 90 mins by gel electrophoresis method based direct primer extension assay; type: cell-based
How it was run: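 Telomerase was first reconstituted in rabbit reticulocyte lysate from hTERT and hTER, then assayed post-assembly by direct primer extension with inhibitor present. Products were gel-resolved, phosphorimaged and normalized to a 32P-labeled 100 nt oligonucleotide loading control. Percent activity was taken relative to the DMSO carrier control.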

SAOS-2 = assay: Cytotoxicity against telomerase negative human Saos2 cells after 96 hrs by SRB assay; type: functional, cell-based; settings: SAOS-2, 96 h
PC-3 = assay: Cytotoxicity against telomerase positive human PC3 cells after 96 hrs by SRB assay; type: functional, cell-based; settings: PC-3, 96 h
[5] = target: T1, Telomerase reverse transcriptase; assay: Inhibition of human recombinant telomerase activity in rabbit reticulocytes after 90 mins by telomerase assemblage gel electrophoresis; type: cell-based
How it was run: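 hTERT translated in rabbit reticulocyte lysate, then incubated 1.5 h with in vitro transcribed hTER in the presence of inhibitor (DMSO carrier). Activity was read by direct primer extension, with products resolved on gel and phosphorimaged. Signal was normalized to a 100 nt 32P-labeled DNA loading control, and percent activity was taken versus the DMSO-only control.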

[6] = Induction of ROS generation assessed as hydrogen peroxide production in PBS buffer at 20 uM in absence of DTT; type: physicochemical
How it was run: as §1

MCF7 = assay: Cytotoxicity against telomerase positive human MCF7 cells after 96 hrs by SRB assay; type: functional, cell-based; settings: MCF7, 96 h
[7] = target: T1, Telomerase reverse transcriptase; assay: Inhibition of human recombinant telomerase activity in rabbit reticulocytes at 50 uM after 90 mins by telomerase assemblage gel electrophoresis; type: cell-based
How it was run: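 Assembly format: hTERT translated in rabbit reticulocyte lysate was incubated 1.5 h with in vitro transcribed hTER in the presence of inhibitor. Activity was then read by direct primer extension, with products resolved by gel electrophoresis and imaged by phosphorimaging. Products were normalized to a 100 nt 32P-labeled oligonucleotide loading control, and percent activity was calculated against a DMSO carrier control.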

[8] = Induction of ROS generation assessed as hydrogen peroxide production in PBS buffer at 20 uM in presence of 5 nM of DTT in presence of 30U catalase; type: physicochemical; settings: in the assay text read “5 mM of DTT” for “5 nM of DTT”
How it was run: as §1

[9] = target: T1, Telomerase reverse transcriptase; settings: 50 uM
[10] = target: T1, Telomerase reverse transcriptase; settings: 50 uM; remark: listed apart in the source
[11] = target: T1, Telomerase reverse transcriptase; settings: 50 uM; remark: listed apart in the source

T1 sequence (O14746 whole entry): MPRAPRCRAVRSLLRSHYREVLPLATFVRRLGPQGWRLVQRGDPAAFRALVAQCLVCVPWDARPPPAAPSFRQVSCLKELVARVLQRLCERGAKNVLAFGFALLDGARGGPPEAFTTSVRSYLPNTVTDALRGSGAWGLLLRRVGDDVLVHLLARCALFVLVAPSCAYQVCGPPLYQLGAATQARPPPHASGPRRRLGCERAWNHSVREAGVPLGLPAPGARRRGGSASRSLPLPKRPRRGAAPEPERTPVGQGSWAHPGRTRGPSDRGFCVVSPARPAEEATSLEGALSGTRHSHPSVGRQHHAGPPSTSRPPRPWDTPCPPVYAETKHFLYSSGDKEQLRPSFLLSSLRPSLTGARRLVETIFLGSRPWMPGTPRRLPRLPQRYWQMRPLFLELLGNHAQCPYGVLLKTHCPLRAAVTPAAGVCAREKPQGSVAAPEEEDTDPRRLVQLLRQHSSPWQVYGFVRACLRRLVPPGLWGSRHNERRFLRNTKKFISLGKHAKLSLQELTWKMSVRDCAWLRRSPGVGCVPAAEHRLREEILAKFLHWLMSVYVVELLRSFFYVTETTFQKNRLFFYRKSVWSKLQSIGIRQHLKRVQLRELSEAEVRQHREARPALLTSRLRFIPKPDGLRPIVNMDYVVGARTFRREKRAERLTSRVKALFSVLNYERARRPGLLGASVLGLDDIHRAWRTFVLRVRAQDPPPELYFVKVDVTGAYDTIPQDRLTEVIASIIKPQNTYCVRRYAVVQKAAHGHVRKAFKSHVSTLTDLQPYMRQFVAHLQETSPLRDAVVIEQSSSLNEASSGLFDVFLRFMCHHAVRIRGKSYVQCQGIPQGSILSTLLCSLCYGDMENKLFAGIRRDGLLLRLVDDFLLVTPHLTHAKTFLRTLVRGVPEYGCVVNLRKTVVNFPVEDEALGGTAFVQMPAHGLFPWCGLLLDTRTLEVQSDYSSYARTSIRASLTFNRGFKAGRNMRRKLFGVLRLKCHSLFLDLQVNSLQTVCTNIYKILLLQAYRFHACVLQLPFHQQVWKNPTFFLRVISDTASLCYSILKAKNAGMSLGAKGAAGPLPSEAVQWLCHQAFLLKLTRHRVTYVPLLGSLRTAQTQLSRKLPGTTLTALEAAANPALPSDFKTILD

With `Cc1coc2c1C(=O)C(=O)c1c-2ccc2c1CCCC2(C)C` [TANSHINONE IIA] the inhibition [1] was 50%, the pEC50 [2] was under 4.70 and the Activity [3] was “tde”. The pIC50 [4] was 6.30, the pEC50 (SAOS-2) was under 4.70 and the pEC50 (PC-3) was 5.92. The pIC50 [5] was 5.30, the Activity [6] was “Not Active” and the pEC50 (MCF7) was 6.05. The inhibition [7] was 75% and the Activity [8] was “Not Active”.
In the case of `C[C@H]1COC2=C1C(=O)C(=O)c1c2ccc2c1CCCC2(C)C`, the inhibition [7] was 75%.
Work on `Cc1cccc2c1ccc1c3occ(C)c3c(=O)oc21` yielded an inhibition [7] of 25%.
With `O=C1C(=O)c2ccccc2-c2ccccc21` [9,10-PHENANTHRENEQUINONE] the inhibition [9] was “inactive”, the pIC50 [4] was 6.30 and the inhibition [10] was 35%. It also gave an inhibition [11] of over 95% and a pIC50 [5] of 5.30.
With `Cc1coc2c1C(=O)C(=O)c1c-2ccc2c(C)cccc12` the inhibition [7] was 65%.
